Screening data as filed in PubChem BioAssay.
KCNK3 block = human KCNK3 channel inhibition, primary screen. O14649. CHO-KCNK3 thallium flux, FluxOR fluorescence; hits give low values. B-score at 10 µM. 0.84% of 340,000 active. AID 602410;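 active = B-score under library mean minus 4 SD, starting fluorescence ratio at most library mean plus 5 SD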;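 note: more negative B-score means stronger inhibition of thallium flux through KCNK3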
Target sequence (O14649 whole entry, looked up): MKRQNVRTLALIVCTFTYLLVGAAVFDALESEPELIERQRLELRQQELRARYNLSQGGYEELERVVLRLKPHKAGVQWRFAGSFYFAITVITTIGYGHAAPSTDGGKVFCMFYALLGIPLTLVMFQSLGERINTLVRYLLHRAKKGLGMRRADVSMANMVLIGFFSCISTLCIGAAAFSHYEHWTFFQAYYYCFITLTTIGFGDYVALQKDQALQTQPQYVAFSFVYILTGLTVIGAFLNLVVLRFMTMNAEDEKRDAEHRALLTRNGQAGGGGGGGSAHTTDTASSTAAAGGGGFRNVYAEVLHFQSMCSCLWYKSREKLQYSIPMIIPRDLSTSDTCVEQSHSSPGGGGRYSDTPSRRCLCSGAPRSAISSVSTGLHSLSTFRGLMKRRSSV
KCNK9 block = human KCNK9 channel inhibition; HEK293 KCNK9, FluxOR thallium flux fluorescence; hits give low values; B-score at 10 µM; 1.2% of 310,000 active;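 active = ratio B-score over 3 SD below the library mean, with starting fluorescence within 5 SD of its mean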;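 note: negative B-score means less thallium flux so channel inhibition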
KCNQ1 pot = human KCNQ1 channel potentiation or activation; P51787; B-score at 10 µM; CHO-K1 KCNQ1, thallium flux FluxOR fluorescence; hits give high values; 0.35% of 310,000 active;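 active = fluorescence ratio B-score, a plate-corrected score, at least three library SD, with initial intensity B-score within 5 SD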
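Assay system: stable KCNQ1 CHO-K1 line; medium: assay buffer, equal DMSO in all wells; timing: 90 min dye loading and 20 min compound exposure, both at room temperature; technique: kinetic FluxOR thallium fluorescence, 10-s 1-Hz baseline, 110-s post-stimulus read; read-out basis: B score of baseline-normalized fluorescence ratio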
KCNQ1 block = blocks the human KCNQ1 potassium channel; P51787; CHO-K1 KCNQ1, FluxOR thallium flux fluorescence; hits give high values; B-score at 10 µM; 1.3% of 310,000 active; AID 2642;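 active = compounds whose thallium flux B-score, printed positive for inhibition, exceeds three library SD while starting fluorescence stays within three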;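 note: channel opened by potassium depolarization with thallium stimulus after 20 min compound exposure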
Kir21 inh = inhibitors of mouse Kir2.1 inward-rectifier potassium channel. 0.85% of 310,000 active. HEK293-Kir2.1, FluxOR thallium flux fluorescence; hits give low values. P35561. B-score at 10 µM;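 active = fluorescence ratio B-score at or below minus 3 SD of library scores, with starting-brightness B-score within 2 SD, cut at about -4.2 in these data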;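 note: channel flux triggered by added potassium and thallium sulfate stimulus; B-score of peak minus minimum fluorescence over baseline after thallium stimulus; more negative B-score means stronger Kir2.1 block with less thallium influx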
Target sequence (P35561 whole entry, looked up): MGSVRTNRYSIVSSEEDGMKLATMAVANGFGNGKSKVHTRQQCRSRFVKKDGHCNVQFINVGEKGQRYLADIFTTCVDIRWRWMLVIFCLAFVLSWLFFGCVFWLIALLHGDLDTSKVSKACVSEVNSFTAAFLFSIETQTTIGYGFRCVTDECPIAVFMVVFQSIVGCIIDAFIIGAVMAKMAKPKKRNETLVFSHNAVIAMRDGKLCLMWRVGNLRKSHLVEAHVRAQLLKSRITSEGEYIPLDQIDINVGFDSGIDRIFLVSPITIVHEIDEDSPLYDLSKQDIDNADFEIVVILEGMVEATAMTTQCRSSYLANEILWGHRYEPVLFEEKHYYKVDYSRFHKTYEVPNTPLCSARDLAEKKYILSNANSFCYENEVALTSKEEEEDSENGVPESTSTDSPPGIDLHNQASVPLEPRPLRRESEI
hERG protect = shields human hERG channel from block by proarrhythmic agents. AID 1511. activation (rescue from dofetilide block), less the hit threshold, % at 10 µM. Q12809. 0.51% of 310,000 active. CHO-hERG, FluxOR thallium flux, dofetilide IC70 present;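 active = activation above the mean of controls blocked by dofetilide plus 5 SD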;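 note: thallium influx through hERG after potassium depolarization seen as dye fluorescence rise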
KCNQ1 inh valid = confirmation of human KCNQ1 potassium channel inhibitors | shares compounds with KCNQ1 block | KCNQ1 cell line, FluxOR thallium flux fluorescence | inhibition, % at 10 µM | 93% of 1,600 active;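 active = primary screen active, with duplicate mean exceeding buffer control mean plus 3 SD of buffer wells, cut at about 28% in these data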
CHO KCNQ1 ctr = KCNQ1 inhibitor counter-screen hit in parental CHO cells; shares compounds with KCNQ1 block; parental CHO-K1, FluxOR thallium flux fluorescence ratio; hits give low values; zero means no signal rise above baseline; fluorescence ratio (Tl flux) at 10 µM; 21% of 1,600 active; AID 588366;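 active = mean of duplicate thallium-flux fluorescence ratios in parental host cells more than 5 SD below the buffer control mean, cut at about 0.38 in these data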;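 note: ratio is peak minus minimum fluorescence divided by baseline fluorescence; actives read low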
KCNQ1 APC inh = confirmation of human KCNQ1 potassium channel inhibitors by electrophysiology; calls only at 10 µM; 20% of 490 active; shares compounds with KCNQ1 block; KCNQ1-CHO cells, automated patch clamp current;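 active = KCNQ1 current drop exceeding 3 SD of negative control wells, seen in both duplicate runs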;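 note: steady state current during a 2 s step from -80 to +40 mV; negative values mean current inhibition and positive values mean potentiation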
KCNQ2 inh = KCNQ1 inhibitor that also blocks rat KCNQ2 channel; shares compounds with KCNQ1 block; KCNQ2 cells, FluxOR thallium flux fluorescence; inhibition, % at 10 µM; 71% of 1,600 active; AID 651746;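 active = mean percent inhibition of the KCNQ2 thallium signal more than 5 SD above the buffer-only control wells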;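 note: KCNQ2 expressed in CHO cells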
KCNQ1 KCNE1 spec = selectivity of KCNQ1 inhibitors: inhibition of human KCNQ1/KCNE1 channel | shares compounds with KCNQ1 block | KCNQ1/KCNE1 cells, FluxOR thallium flux fluorescence | inhibition, % at 10 µM | 77% of 1,600 active | AID 652147;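 active = mean percent inhibition of duplicate wells above the buffer-only control mean plus 3 SD of those controls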
Large screens that a line does not name were inactive (follow-up assays come after a bar, where shown). Shown are actives, neighbours in structure and some others; about 3.7% of the full set was active somewhere.

O=C(CCCc1c[nH]c2ccccc12)NCC1COc2ccccc2O1 (stereo not given)	KCNQ1 block 10 | KCNQ1 inh valid 62.5 | CHO KCNQ1 ctr inactive | KCNQ2 inh 74.0% | KCNQ1 KCNE1 spec 78.5%
C=CCN=C1CCCc2c1[nH]c1ccc(C)cc21	KCNQ1 block 6 | KCNQ1 inh valid 54 | CHO KCNQ1 ctr inactive | KCNQ2 inh inactive | KCNQ1 KCNE1 spec 46%
O=C(N/C(=C\c1cccc(Br)c1)C(=O)N1CCOCC1)c1ccco1	none
Cc1c(C(=O)OCC(=O)N(C)c2ccccc2)oc2ccccc12	none
COc1ccc(CN2CCNC(=O)C2CC(=O)NCCc2nc(C)c3c(n2)CCC3)cc1C (stereo not given)	none
CC(C)NC(=O)Nc1cccc(Cl)c1	none
Cc1ccccc1NCC(=O)Nc1cc(S(=O)(=O)N2CCCCC2)ccc1C	none (no result: KCNK9 block, KCNQ1 pot, KCNQ1 block, Kir21 inh, hERG protect)
CC(C)(C)c1csc(NC(=O)c2ccccc2O)n1	KCNQ1 block 9 | KCNQ1 inh valid 65 | CHO KCNQ1 ctr inactive | KCNQ2 inh inactive | KCNQ1 KCNE1 spec inactive
OCCN1CCN(CC(O)COc2ccc(Cl)cc2)CC1 (stereo not given)	none
CC1(C)Cc2c(sc3nc(=S)[nH]c(N)c23)CO1	none (no result: KCNK3 block)
CC(NC(=O)CNC(=O)c1ccc2c(c1)OCO2)c1ccc(S(N)(=O)=O)cc1 (stereo not given)	none (no result: KCNK9 block, KCNQ1 pot, KCNQ1 block, Kir21 inh, hERG protect)
CCCn1c(CN2CCN(c3cccc(Cl)c3)CC2)nc2c1c(=O)n(C)c(=O)n2C	KCNQ1 block 7 | KCNQ1 inh valid 80 | CHO KCNQ1 ctr inactive | KCNQ2 inh 127% | KCNQ1 KCNE1 spec 36%
COc1ccccc1OCCCCN1CCN(c2ccccc2OC)CC1	none
N/C(=N\S(=O)(=O)c1cc(C(F)(F)F)cc(C(F)(F)F)c1)c1ccc(Cl)cc1	KCNQ1 block 7 | KCNQ1 inh valid inactive | CHO KCNQ1 ctr inactive | KCNQ2 inh inactive | KCNQ1 KCNE1 spec inactive
CCCCSc1ccc2nc(-c3ccc(C#N)cc3)cn2c1	KCNQ1 block 7 | KCNQ1 inh valid 104 | CHO KCNQ1 ctr inactive | KCNQ1 APC inh active | KCNQ2 inh 67% | KCNQ1 KCNE1 spec 92%
Cc1ccc(CSCCNC(=O)CSc2ccccc2)cc1	none
Cc1ccc(C)c(S(=O)(=O)N2CCN(C(=O)c3cc(-c4cccs4)nn3-c3ccccc3)CC2)c1	KCNQ1 block 9 | KCNQ1 inh valid inactive | CHO KCNQ1 ctr inactive | KCNQ2 inh 79% | KCNQ1 KCNE1 spec 46%
COc1cc(/C=N/OCC(=O)NC2CCCCC2)ccc1OCc1ccccc1	none
c1csc(-c2nnc(NC3CCCCC3)c3ccccc23)c1	KCNQ1 block 10 | KCNQ1 inh valid 52 | CHO KCNQ1 ctr inactive | KCNQ2 inh 69% | KCNQ1 KCNE1 spec 51%
CC(C)(C)OC(=O)N1CCCC(C(=O)CC#N)C1 (stereo not given)	KCNQ1 block 9 | KCNQ1 inh valid 96.0 | CHO KCNQ1 ctr inactive | KCNQ1 APC inh inactive | KCNQ2 inh 109.0% | KCNQ1 KCNE1 spec 187.5%
Cc1noc(C)c1C(=O)Nc1nc2ccccc2s1	none (no result: KCNK9 block, KCNQ1 pot, KCNQ1 block, Kir21 inh, hERG protect)
Cc1ccc(CN(C)CC(=O)Nc2ccc3c(c2)CCC3)cc1	KCNQ1 block 6 | KCNQ1 inh valid 83.0 | CHO KCNQ1 ctr inactive | KCNQ2 inh 86.3% | KCNQ1 KCNE1 spec 89.5%
CCCCCCCCCn1ccc(=N)cc1	KCNQ1 block 7 | KCNQ1 inh valid 70.5 | CHO KCNQ1 ctr inactive | KCNQ2 inh 70.7% | KCNQ1 KCNE1 spec inactive
COc1cccc(C(=O)Nc2ccc(-c3nc4ccccc4o3)c(O)c2)c1	none
CN1OC[C@@H]2CN(C(=O)CCc3ccccc3)[C@H](c3cccc(-c4ccccc4)c3)C[C@@H]21	none (no result: KCNK9 block, KCNQ1 pot, KCNQ1 block, Kir21 inh, hERG protect)
Cc1cccc(C)c1OCc1cc(C(=O)N2CCC(C3CCCCC3)C2)no1 (stereo not given)	KCNQ1 block 7 | KCNQ1 inh valid 69 | CHO KCNQ1 ctr inactive | KCNQ2 inh inactive | KCNQ1 KCNE1 spec 110%
C=CCNC(=S)Nc1ccc(OC(F)F)c(Cl)c1	KCNQ1 block 9 | KCNQ1 inh valid inactive | CHO KCNQ1 ctr inactive | KCNQ2 inh 61.0% | KCNQ1 KCNE1 spec inactive
O=C(O)c1ccccc1C(=O)c1ccc(F)c(F)c1	none (no result: KCNK9 block, KCNQ1 pot, KCNQ1 block, Kir21 inh, hERG protect)
CCOC(=O)C1CCN(S(=O)(=O)c2ccc3[nH]c(=O)c(=O)[nH]c3c2)CC1	none
Cc1nc2ccc(NS(=O)(=O)c3ccc(C)c(C)c3)cc2s1	KCNQ1 block 7 | KCNQ1 inh valid 68 | CHO KCNQ1 ctr inactive | KCNQ2 inh inactive | KCNQ1 KCNE1 spec inactive
COC(=O)/C(=C\Nc1cccc(Cl)c1C)c1ncc(C(F)(F)F)cc1Cl	none
Cc1cccc(Cn2c(C(C)(C)C)cc3cccnc32)c1	KCNQ1 block 8, Kir21 inh -5.12 | KCNQ1 inh valid 64.0 | CHO KCNQ1 ctr inactive | KCNQ2 inh 67.0% | KCNQ1 KCNE1 spec inactive
COC(=O)C1=NNC(C(=O)OC)C1c1ccccc1 (stereo not given)	none (no result: KCNK9 block, KCNQ1 pot, KCNQ1 block, Kir21 inh, hERG protect)
O=C(NCC1(c2ccccc2)CCCC1)c1cccc(Br)c1	KCNQ1 block 6 | KCNQ1 inh valid 106 | CHO KCNQ1 ctr inactive | KCNQ1 APC inh active | KCNQ2 inh 112% | KCNQ1 KCNE1 spec 147%
Cc1ccc(SCCNS(=O)(=O)c2ccc(F)cc2)cc1	KCNQ1 block 7 | KCNQ1 inh valid 47 | CHO KCNQ1 ctr inactive | KCNQ2 inh 62% | KCNQ1 KCNE1 spec 50%
O=C(Nc1ccc(N2CCCCC2)c(Cl)c1)c1ccc2c(c1)OCCO2	KCNQ1 block 9 | KCNQ1 inh valid 86.5 | CHO KCNQ1 ctr inactive | KCNQ2 inh 98.0% | KCNQ1 KCNE1 spec 120.5%
CNC(=S)Nc1ccc(C23CC4CC(CC(C4)C2)C3)cc1	KCNQ1 block 7 | KCNQ1 inh valid 74.0 | CHO KCNQ1 ctr inactive | KCNQ2 inh 65.0% | KCNQ1 KCNE1 spec 90.0%
